Test results from ChEMBL document CHEMBL4680083, “Identification of Tricyclic Agonists of Sphingosine-1-phosphate Receptor 1 (S1P) Employing Ligand-Based Drug Design” (J Med Chem, 2016).

Tests used:
[1] = Metabolic stability in human assessed as half-life; type: ADME
[2] = Metabolic stability in rat assessed as half-life; type: ADME
[3] = Cmax in rat at 1 mg/kg, po or 1 mg/kg, iv; type: ADME, organism-based; parameters: dose 1 mg/kg; details: in vivo
Rattus norvegicus [4] = assay: Antiarthritic activity in Lewis rat model of Complete Freund's adjuvant-induced arthritis assessed as effective dose causing reduction in paw swelling administered orally once daily for 21 days after CFA injection and measured weekly three times upto day 21 by water displacement plethysmometer; type: functional; details: po, 504 h, time 21 day
How it was run: (§1)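 Male Lewis rats, 200−225 g, n = 8 per group. Immunized at the tail base with 100 μL of 10 mg/mL ground Mycobacterium butyricum in incomplete Freund's adjuvant. Oral dosing once daily in PEG300 vehicle from the day of immunization for 21 days, at 0.03, 0.1 or 1.0 mg/kg. Dexamethasone 0.1 mg/kg PO QD as positive control. Paw volume by water displacement plethysmometry, day 7 to day 21.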

Rattus norvegicus [5] = assay: Antiarthritic activity in Lewis rat model of Complete Freund's adjuvant-induced arthritis assessed as reduction in paw swelling administered orally once daily for 21 days after CFA injection and measured weekly three times upto day 21 by water displacement plethysmometer; type: functional, organism-based; details: 504 h; how it was run: as §1
Cytochrome P450 2C9 = Cytochrome P450 2C9 (Homo sapiens, UniProt P11712); assay: Inhibition of CYP2C9 (unknown origin); type: ADME
Cytochrome P450 2C9, sequence (P11712 whole entry): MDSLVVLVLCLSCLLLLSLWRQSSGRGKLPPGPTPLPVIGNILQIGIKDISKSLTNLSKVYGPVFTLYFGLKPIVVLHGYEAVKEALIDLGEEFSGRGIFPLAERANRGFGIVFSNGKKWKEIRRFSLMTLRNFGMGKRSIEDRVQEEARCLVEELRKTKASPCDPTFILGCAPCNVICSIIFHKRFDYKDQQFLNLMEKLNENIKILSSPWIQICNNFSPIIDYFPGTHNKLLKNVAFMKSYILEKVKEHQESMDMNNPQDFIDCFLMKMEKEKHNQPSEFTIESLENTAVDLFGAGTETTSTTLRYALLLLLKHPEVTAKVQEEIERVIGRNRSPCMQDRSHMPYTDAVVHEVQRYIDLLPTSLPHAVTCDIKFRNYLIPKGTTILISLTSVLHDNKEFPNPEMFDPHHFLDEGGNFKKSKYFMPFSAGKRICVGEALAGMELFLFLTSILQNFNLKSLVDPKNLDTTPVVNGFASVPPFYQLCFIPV

[6] = Tmax in rat at 1 mg/kg, po or 1 mg/kg, iv; type: ADME, organism-based; details: in vivo
[7] = Metabolic stability in mouse assessed as half-life; type: ADME
[8] = Oral bioavailability in dog at 0.1 mg/kg; type: ADME, organism-based, Canis lupus familiaris; details: in vivo
[9] = Clearance in dog at 0.1 mg/kg, po or 0.1 mg/kg, iv; type: ADME, organism-based, Canis lupus familiaris; details: in vivo
[10] = Protein binding in dog assessed as bound fraction; type: ADME, Canis lupus familiaris; details: read-out: PB (converted)
[11] = Permeability of compound at pH 5.5 by PAMPA; type: ADME; details: read-out: permeability

half-life [1]: > 2 h
half-life [2]: > 2 h
Cmax [3]: 140 nM
EC50 (Rattus norvegicus [5]): 24 nM
IC50 (Cytochrome P450 2C9): > 40000 nM
Tmax [6]: 4 h
half-life [7]: > 2 h
bioavailability [8]: 95%
clearance [9]: 1.4 mL/min/kg
fraction unbound [10]: 0.005
Papp [11]: 26 ×10⁻⁶ cm/s
Compound: O=C(O)C1CN(Cc2ccc3c(c2)CCc2c-3noc2-c2onc(-c3ccccc3)c2C(F)(F)F)C1
ED50 (Rattus norvegicus [4]): 0.09 mg/kg
